From PubChem BioAssay
Compounds with a hit are over-represented: about 3% of the library has one in this group of screens.
SENP8 block-1 = blocks the human protease SENP8; Q96LD8; purified SENP8, Z-RLRGG-aminoluciferin cleavage, luminescence; inhibition, % at 10 µM; 330,000 tested, 1.2% active; in the data active = inhibition above about 50%
SENP8 block-2 = blocks human SENP8 cleavage of Nedd8 substrate; 360,000 tested, 0.64% active; Q96LD8; recombinant SENP8, Nedd8 substrate fluorescence; inhibition, % at 20 µM; in the data active = inhibition mostly above about 40%, no sharp cut-off; inactive = mostly below about 27%
UBC13 inh = inhibitors of human UBC13 polyubiquitin chain formation | P61088 | TR-FRET | inhibition, % at 20 µM | 330,000 tested, 0.47% active; in the data active = inhibition above about 45%, passing the limit was not always enough
SENP6 block = SENP6 protease inhibition. AID 2599. inhibition, % at 10 µM. 330,000 tested, 1.8% active. Recombinant SENP6 catalytic domain, aminoluciferin luminescence. Q9GZR1;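 active = inhibition above about 50% at the single tested dose, limit read from the data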;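 note: plate controls were DMSO wells with enzyme for no effect and DMSO wells lacking enzyme for full effect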
SENP7 inh = SENP7 protease inhibition. Q9BQF6. recombinant SENP7, Z-RLRGG-aminoluciferin luminescence, 40 min. inhibition, % at 5 µM. 330,000 tested, 1.5% active;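 active = inhibition above about 50% at the single test dose, limit read from the data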;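 note: plate controls were DMSO with enzyme for no effect and no enzyme buffer wells for full effect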
Apaf1 inhib = blocks human Apaf-1 apoptosome activity; O14727; reconstituted apoptosome caspase-3 activity, DEVD-Rh110 fluorescence; inhibition, % at 20 µM; 330,000 tested, 0.71% active; active = inhibition of at least 40% at 20 µM;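 note: plate controls were DMSO wells for no effect and DEVD-CHO caspase inhibitor wells for full effect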
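Material: biochemical Apaf-1 apoptosome reconstitution. Medium: Hepes buffer, pH 7.5. Also added: cytochrome c activation, bis-DEVD rhodamine 110 substrate. Timing: 30 min compound preincubation, 50 min activation, room temperature. Measured by: rhodamine 110 fluorescence at Ex 480/Em 540 nm.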
SENP8 inh conf = confirmation of human SENP8 protease inhibitors; shares compounds with SENP8 block-2; purified SENP8, Nedd8-AMC/pro-Nedd8 cleavage fluorescence, 30 min; inhibition, % at 25 µM; 1,400 tested, 15% active; in the data active = inhibition mostly above about 39%, no sharp cut-off; inactive = mostly below about 34%
* marks the source's active call; other numbers are inactive results.

`OC[C@@H]1CN(Cc2ccc3c(c2)OCO3)C[C@H](n2cnc3c(NC4CCCC4)ncnc32)O1` gave SENP8 block-2 9.2.
Cc1ccc([C@H]2C[C@@H](O)[C@H](n3cc(C4CC4)nn3)CN2C(=O)c2cccs2)cc1 was read as SENP8 block-2 0.8.
`COC(=O)c1[nH]cnc1C(=O)c1ccccc1` gave SENP8 block-1 -0.2, SENP8 block-2 54.0*, UBC13 inh 1.9, SENP6 block -4.3, SENP7 inh 3.8, Apaf1 inhib -1.3 and SENP8 inh conf 5.5.
Screening CCOc1cc(C(=O)N2CCC(CC3CC(c4ccc(Cl)cc4)=NO3)(C(=O)NCC3CCCCC3)CC2)cc(OCC)c1OCC (centres undefined) returned SENP8 block-1 -2.4, SENP8 block-2 -0.4, UBC13 inh -22.0, SENP6 block -7.3, SENP7 inh 2.0 and Apaf1 inhib 10.4.
`CC(=O)C1=C(C)NC(C)=C(C(C)=O)C1c1ccccc1` gave SENP8 block-1 10.8, SENP8 block-2 41.2*, UBC13 inh 4.0, SENP6 block 2.0, SENP7 inh -0.4, Apaf1 inhib -6.5 and SENP8 inh conf 11.3.
Screening Nc1nc(N)nc(-c2cc(O)ccc2O)n1 returned SENP8 block-1 1.4, SENP8 block-2 -5.0, UBC13 inh 12.3, SENP6 block 2.0, SENP7 inh 2.9 and Apaf1 inhib -2.0.
O=C(c1ccc(N2CCCCC2)c([N+](=O)[O-])c1)N1CCOCC1 was read as SENP8 block-1 -5.2, SENP8 block-2 34.0, UBC13 inh -13.9, SENP6 block 2.0, SENP7 inh -1.0 and Apaf1 inhib -3.6.
CC(=O)/C(=N/Nc1ccccc1[N+](=O)[O-])N1CCCc2ccccc21 was read as SENP8 block-1 3.5, SENP8 block-2 40.6*, UBC13 inh -36.2, SENP6 block -0.1, SENP7 inh 8.3, Apaf1 inhib 7.6 and SENP8 inh conf 27.4.
For Cc1c(CC(=O)NCC(=O)NCC(=O)N[C@@H](Cc2ccccc2)C(=O)O)c(=O)oc2c(C)c(O)ccc12 the results were SENP8 block-2 10.8.
`CCOC(=O)c1ccc(N2CSC3=C(C#N)C(c4ccc(OC)cc4OC)CC(=O)N3C2)cc1` (centres undefined) gave SENP8 block-1 -7.0, SENP8 block-2 51.5*, UBC13 inh -11.8, SENP6 block -14.1, SENP7 inh 13.0, Apaf1 inhib 50.3* and SENP8 inh conf 11.8.
Screening CCC(NC(=S)NCc1ccccc1)C(=O)O (centres undefined) returned SENP8 block-1 -1.0, SENP8 block-2 47.7*, UBC13 inh 5.6, SENP6 block 1.0, SENP7 inh -0.2, Apaf1 inhib -3.6 and SENP8 inh conf 35.0.
`Cc1cccc(C)c1NC(=O)C1(C)CN(S(C)(=O)=O)CC(=O)N1Cc1ccco1` (centres undefined) gave SENP8 block-2 15.1.
O=[N+]([O-])c1ccc(N2CCOCC2)cc1NCc1ccccc1 was read as SENP8 block-1 2.9, SENP8 block-2 42.4*, UBC13 inh -21.6, SENP6 block 13.6, SENP7 inh 2.7, Apaf1 inhib 0.7 and SENP8 inh conf 8.8.
For O=C1Nc2ccc(Br)cc2C12NNc1ccccc1O2 (centres undefined) the results were SENP8 block-1 -13.9, SENP8 block-2 43.3*, UBC13 inh -69.8, SENP6 block -36.5, SENP7 inh 8.9, Apaf1 inhib 10.4 and SENP8 inh conf 18.1.
O=C1CC(CC(=O)N/N=C/c2ccccc2[N+](=O)[O-])=NN1 was read as SENP8 block-1 -0.2, SENP8 block-2 40.4*, UBC13 inh -3.4, SENP6 block 11.1, SENP7 inh 11.4, Apaf1 inhib 45.9* and SENP8 inh conf 12.8.
COc1cc(C=C(c2nc3ccccc3s2)c2nc3ccccc3s2)cc(OC)c1O was read as SENP8 block-1 1.0, SENP8 block-2 -137.7, UBC13 inh -49.0, SENP6 block 13.0, SENP7 inh 3.4 and Apaf1 inhib 15.4.
Screening CCN(CC)C(=O)C1=C(C)N(Cc2ccc(F)cc2)C(=O)C(CC(=O)NCC2CCCCC2)C1 (centres undefined) returned SENP8 block-2 1.9.
C=CCN1C=CC(=C/C=C(/C#N)C(=O)OCC)C=C1 was read as SENP8 block-1 -11.7, SENP8 block-2 61.1*, UBC13 inh inactive, SENP6 block -31.0, SENP7 inh -8.6, Apaf1 inhib 10.3 and SENP8 inh conf 28.7.
COC(=O)[C@@]12C[C@@H](CC(=O)NCCCCc3ccccc3)C(=O)N(Cc3cccc4ccccc34)C1=CCC(C)(C)C2 was read as SENP8 block-2 22.6.
For Cc1[nH][nH]c(=O)c1C(c1c(C)[nH][nH]c1=O)c1cn(Cc2ccccc2Cl)c2ccccc12 the results were SENP8 block-2 79.1* and SENP8 inh conf 73.3*.
CCOc1ccc(N=Nc2c(=O)[nH]n3c(=O)c4c([nH]c23)CCCC4)cc1 was read as SENP8 block-1 -8.4, SENP8 block-2 53.5*, UBC13 inh -265.1, SENP6 block -15.4, SENP7 inh -1.5, Apaf1 inhib -0.2 and SENP8 inh conf 10.4.
O=C1NNC(c2ccccc2)=N/C1=C\c1ccco1 was read as SENP8 block-1 5.1, SENP8 block-2 29.3, UBC13 inh -19.3, SENP6 block 4.2, SENP7 inh -3.5 and Apaf1 inhib -18.7.
`Nc1ncc([N+](=O)[O-])c(Oc2ccccc2F)n1` gave SENP8 block-1 -0.5, SENP8 block-2 49.0*, UBC13 inh -0.1, SENP6 block -45.9, SENP7 inh -2.8, Apaf1 inhib -34.2 and SENP8 inh conf 9.5.
`COc1ccc(CCNC(=O)c2cc([C@@H](NC(=O)OC(C)(C)C)C(C)C)sc2N)cc1OC` gave SENP8 block-2 18.4.
`O=C(NCc1ccc(F)cc1)c1cc(C2CCCCN2C(=O)CCCc2ccccc2)on1` (centres undefined) gave SENP8 block-2 9.6.
`Cc1cc(C)n(-c2ccc(C(=O)OCC(=O)Nc3ccc(S(=O)(=O)N4CCCCC4)cc3)cc2)n1` gave SENP8 block-1 -10.7, SENP8 block-2 47.7*, UBC13 inh -3.5, SENP6 block -11.0, SENP7 inh -2.3, Apaf1 inhib 11.5 and SENP8 inh conf 16.6.
C[C@H](CCC(=O)O)[C@H]1CC[C@H]2[C@@H]3CC[C@@H]4C[C@H](O)CC[C@]4(C)[C@H]3CC[C@]12C was read as SENP8 block-1 3.9, SENP8 block-2 63.8*, UBC13 inh -21.9, SENP6 block 4.5, SENP7 inh -6.9, Apaf1 inhib 9.6 and SENP8 inh conf 13.1.
